Results on 29 molecules are retold here after ChEMBL document CHEMBL1268892, “Antidotes to anthrax lethal factor intoxication. Part 1: Discovery of potent lethal factor inhibitors with in vivo efficacy” (Bioorg Med Chem Lett, 2010).

For orientation: logD means lipophilicity at a set pH, counting ionised and neutral species. Read a high logD as higher lipophilicity. By solubility is commonly meant the concentration that dissolves in the medium under given conditions. In general, Ki refers to a dissociation constant, usually derived from enzyme kinetics or from competition with a known ligand.

Data set [1] in a line: Lipophilicity, log D of the compound at pH 7.4. Type of data set: physicochemical. Conditions: buffer.
Data set [2] in a line: Solubility of the compound in 50% DNSO/PBS. As to conditions: 50% DMSO/PBS. Type of data set: physicochemical.
In data set [3] the target is T1, Lethal factor (Bacillus anthracis, UniProt P15917).
T1 sequence (P15917 whole entry): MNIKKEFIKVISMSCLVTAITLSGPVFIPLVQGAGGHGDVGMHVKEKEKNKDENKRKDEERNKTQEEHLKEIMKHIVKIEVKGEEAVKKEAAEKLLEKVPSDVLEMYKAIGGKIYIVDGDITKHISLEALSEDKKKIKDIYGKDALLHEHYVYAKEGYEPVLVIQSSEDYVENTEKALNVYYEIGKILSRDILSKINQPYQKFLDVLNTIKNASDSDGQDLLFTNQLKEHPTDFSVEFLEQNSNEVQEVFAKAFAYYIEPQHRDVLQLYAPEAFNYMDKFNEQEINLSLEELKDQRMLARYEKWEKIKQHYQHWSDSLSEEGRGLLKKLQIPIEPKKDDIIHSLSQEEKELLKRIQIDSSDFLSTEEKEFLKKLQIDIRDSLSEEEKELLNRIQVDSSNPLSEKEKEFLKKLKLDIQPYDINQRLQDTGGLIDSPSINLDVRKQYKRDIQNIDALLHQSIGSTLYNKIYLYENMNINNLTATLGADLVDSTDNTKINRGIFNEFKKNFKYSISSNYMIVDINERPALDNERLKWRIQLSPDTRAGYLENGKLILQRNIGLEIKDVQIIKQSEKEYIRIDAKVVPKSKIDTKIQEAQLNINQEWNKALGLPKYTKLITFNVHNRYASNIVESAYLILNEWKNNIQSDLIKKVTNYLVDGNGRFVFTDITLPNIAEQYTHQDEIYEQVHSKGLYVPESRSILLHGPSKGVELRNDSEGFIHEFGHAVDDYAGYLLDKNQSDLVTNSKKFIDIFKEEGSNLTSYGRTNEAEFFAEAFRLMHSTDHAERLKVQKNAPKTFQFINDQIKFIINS
In words: Inhibition of Bacillus anthracis lethal factor assessed as proteolysis using MCA-KKVYPYPME-Dap(Dnp)-NH2 peptide substrate by FRET assay. The procedure, abridged:
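Purified LF at 0.5 nM final with 40 μM peptide substrate in 20 mM HEPES pH 7.4, 0.1% Tween-20, 0.5 mg/mL BSA. The reaction was started by adding enzyme and incubated 4 h at 23°C to reach a steady-state rate. Cleavage was read as fluorescence increase (λex 324 nm, λem 395 nm). Ki was fitted to the tight-binding equation. Values are means of three experiments.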

In data set [4] the test system is Rattus norvegicus. The data set is described as follows: Inhibition of lethal factor-induced toxicity in Fischer 344 rat assessed as increase in median survival time at 5 mg/kg, iv relative to control. Further details: dose 5 mg/kg. It is filed as functional, organism-based.
Data set [5] concerns Rattus norvegicus. In words: Inhibition of lethal factor-induced toxicity in Fischer 344 rat assessed as increase in median survival time at 2.5 mg/kg, iv relative to control. It is filed as functional, organism-based. Further details: dose 2.5 mg/kg.

The structures appear in SMILES notation. Active and inactive are the calls of the source. The calls are words filed in the database; no cut-off is given here.

Turning to `Cc1cc(N[C@H](CCCCNCc2ccccc2F)C(=O)NO)cc(C)c1F`, the pH-dependent lipophilicity (logD) in data set [1] is below 3. Also, the solubility in data set [2] was above 5 µg/mL. Further, in data set [3], the inhibition constant (Ki) worked out at 0.69 nM.

Regarding `Cc1cc(N[C@H](CCCCNCCCc2ccc(F)cc2)C(=O)NO)cc(C)c1F`, in data set [1], the logD is below 3. The solubility in data set [2] is above 5 µg/mL. For the same molecule, the Ki in data set [3] stood at 1.3 nM.

Regarding `CO[C@H](C[C@H](CCN1CCNCC1)C(=O)NO)c1ccc(F)cc1`, in data set [1], the logD is below 3. Further, in data set [2], the solubility was above 5 µg/mL. The Ki in data set [3] was found to be 90 nM.

`CO[C@H](C[C@H](CCN(C)CCCc1ccc(F)c(C)c1)C(=O)NO)c1ccc(F)cc1` registered a logD in data set [1] below 3. The same molecule yielded a solubility in data set [2] above 5 µg/mL.

For `Cc1cc(NC(=O)NCCCC[C@@H](Nc2cc(C)c(F)c(C)c2)C(=O)NO)ccc1F`, the logD in data set [1] is below 3. In data set [2], the solubility is above 5 µg/mL. The Ki in data set [3] was 9.3 nM.

As for `Cc1cc(N[C@H](CCCCNCc2ccc([N+](=O)[O-])cc2)C(=O)NO)cc(C)c1F`, the pH-dependent lipophilicity (logD) in data set [1] was below 3. Moreover, the solubility in data set [2] was above 5 µg/mL. For the same molecule, in data set [3], the inhibition constant Ki was 0.3 nM.

With `CO[C@H](C[C@H](CCN1CCCCC1)C(=O)NO)c1ccc(F)cc1`, the Ki in data set [3] came to 230 nM.

Regarding `CO[C@H](C[C@H](CCN1CCN(c2ccccc2)CC1)C(=O)NO)c1ccc(F)cc1`, in data set [3], the Ki is 151 nM.

For `CO[C@H](C[C@H](CCN1CCCC1)C(=O)NO)c1ccc(F)cc1`, the Ki in data set [3] is 122 nM.

`Cc1cc(N[C@H](CCCCNCc2cccc(F)c2)C(=O)NO)cc(C)c1F` yielded a logD in data set [1] below 3. In data set [2], this molecule came in with a solubility above 5 µg/mL. Moreover, in data set [3], the Ki turned out to be 0.85 nM.

The molecule `CO[C@H](C[C@H](CCN1CCCC(CO)C1)C(=O)NO)c1ccc(F)cc1` (stereo partly specified) gave a logD in data set [1] below 3. Also, in data set [2], the solubility was above 5 µg/mL. For the same molecule, in data set [3], the inhibition constant (Ki) was 99 nM.

Consider `CO[C@H](C[C@H](CCN1CCN(Cc2ccccc2)CC1)C(=O)NO)c1ccc(F)cc1`, for which the Ki in data set [3] stood at 115 nM.

For the molecule `Cc1cc(N[C@H](CCCCNCc2ccc(Cl)cc2)C(=O)NO)cc(C)c1F`, in data set [1], the pH-dependent lipophilicity (logD) is below 3. Moreover, in data set [2], the solubility was above 5 µg/mL. Besides, in data set [3], the Ki came to 1.1 nM.

In data set [1], `Cc1cc(N[C@H](CCCCNCc2ccc(F)cc2)C(=O)NO)cc(C)c1F` yielded a logD below 3. Further, in data set [2], the solubility is above 5 µg/mL.

Consider `Cc1cc(CNCCCC[C@@H](Nc2cc(C)c(F)c(C)c2)C(=O)NO)ccc1F`, for which the inhibition result in data set [4] and in data set [5] was “Active” throughout. Further, in data set [1], the logD is below 3. This molecule also had a solubility in data set [2] above 5 µg/mL.

Turning to `Cc1cc(N[C@H](CCCCN)C(=O)NO)cc(C)c1F`, in data set [1], the logD is below 3. This molecule also came in with a solubility in data set [2] above 5 µg/mL. In addition, in data set [3], the Ki turned out to be 8.2 nM.

`COc1ccc(CNCCCC[C@@H](Nc2cc(C)c(F)c(C)c2)C(=O)NO)cc1` came in with a logD in data set [1] below 3. The solubility in data set [2] was above 5 µg/mL. The inhibition constant (Ki) in data set [3] is 0.44 nM.

`CO[C@H](C[C@H](CCN1CCCC(Cc2ccc(F)cc2)C1)C(=O)NO)c1ccc(F)cc1` (stereo partly specified): the logD in data set [1] was below 3. Further, the solubility in data set [2] is above 5 µg/mL. Besides, the Ki in data set [3] was found to be 33 nM.

For `Cc1cc(N[C@H](CCCCNCc2ccc(C(C)(C)C)cc2)C(=O)NO)cc(C)c1F`, the log distribution coefficient (logD) in data set [1] is below 3. In data set [2], this molecule yielded a solubility above 5 µg/mL. Further, in data set [3], the Ki worked out at 1.4 nM.

`CO[C@H](C[C@H](CCN1CCN(CCc2ccccc2)CC1)C(=O)NO)c1ccc(F)cc1`: in data set [3], the inhibition constant (Ki) was determined as 118 nM.

For the molecule `CO[C@H](C[C@H](CCN(C)CCCc1ccccc1)C(=O)NO)c1ccc(F)cc1`, the logD in data set [1] is below 3. Also, the solubility in data set [2] is above 5 µg/mL. The Ki in data set [3] worked out at 42 nM.

Regarding `CO[C@H](C[C@H](CCN1CCOCC1)C(=O)NO)c1ccc(F)cc1`, the inhibitory constant (Ki) in data set [3] turned out to be 350 nM.

The molecule `Cc1cc(C(=O)NCCCC[C@@H](Nc2cc(C)c(F)c(C)c2)C(=O)NO)ccc1F` registered a logD in data set [1] below 3. Also, the solubility in data set [2] was above 5 µg/mL. Moreover, the inhibitory constant (Ki) in data set [3] came out at 7.3 nM.

For `Cc1ccc(CNCCCC[C@@H](Nc2cc(C)c(F)c(C)c2)C(=O)NO)cc1`, in data set [1], the pH-dependent lipophilicity (logD) was below 3. Further, the solubility in data set [2] is above 5 µg/mL. The inhibition constant (Ki) in data set [3] was 0.41 nM.

On to `CO[C@H](C[C@H](CCN(C)C)C(=O)NO)c1ccc(F)cc1`, for which the logD in data set [1] is below 3. Besides, the solubility in data set [2] was above 5 µg/mL. Further, the Ki in data set [3] came to 96 nM.

In data set [1], `Cc1cc(N[C@H](CCCCNCc2ccc(C(F)(F)F)cc2)C(=O)NO)cc(C)c1F` registered a logD below 3. Further, the solubility in data set [2] was above 5 µg/mL. Also, the Ki in data set [3] came to 0.47 nM.

Molecule `Cc1cc(S(=O)(=O)NCCCC[C@@H](Nc2cc(C)c(F)c(C)c2)C(=O)NO)ccc1F` yielded a logD in data set [1] below 3. For the same molecule, in data set [2], the solubility was above 5 µg/mL. Further, the inhibition constant (Ki) in data set [3] came out at 3.1 nM.

The molecule `Cc1cc(N[C@H](CCCCNCCc2ccc(F)cc2)C(=O)NO)cc(C)c1F` had a logD in data set [1] below 3. In addition, in data set [2], the solubility was above 5 µg/mL.

In the case of `CO[C@H](C[C@H](CCN(C)Cc1ccc(-c2ccc(F)c(C)c2)cc1)C(=O)NO)c1ccc(F)cc1`, in data set [3], the inhibition constant (Ki) stood at 135 nM.
